The source made the active and inactive calls. No cut-off for these calls is given here.
Tests used:
[1] = system: Liver microsomes; test: Metabolic stability assessed as covalent binding in absence of NADPH in human liver microsomes at 10 uM after 1 hr; type: ADME, Microsome
How it was run: (§1)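 14C-labelled compound at 10 µM with human or rat liver microsomes (1 mg/mL) in 0.1 M potassium phosphate pH 7.4, with or without 1 mM NADPH and 1 mM glutathione, 60 min; quenched with ice-cold acetonitrile. Pellet washed with 80% methanol and ethanol/ether, solubilized, protein by BCA, radioactivity by scintillation counting.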

[2] = AUC (0 to 24 hrs) in dog at 0.5 mg/kg, po; type: ADME, organism-based, Canis lupus familiaris; design: time < 24 hr, dose 0.5 mg/kg, route oral; conditions: plasma
How it was run: (§2)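 Compound given iv and po as single doses; vehicles: mouse iv PEG 400, po OraPlus; dog iv DMSO, po 1% Tween-80/2% HPMC/97% water; cynomolgus iv propylene glycol, po suspension.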

[3] = Clearance in cynomolgus monkey at 0.5 mg/kg, iv; type: ADME, organism-based, Macaca fascicularis; design: dose 0.5 mg/kg, route intravenous; conditions: in vivo; how it was run: as §2
[4] = system: HUVEC; test: Inhibition of bFGF-induced proliferation of HUVEC; type: functional, cell-based; conditions: Homo sapiens
How it was run: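 HUVEC seeded at 3000/well in DMEM with 10% FBS, 22 h; 2 h preincubation with serial compound dilutions, then 50 ng/mL VEGF or 20 ng/mL bFGF for 72 h at 37 °C. Freeze–thaw, CyQuant DNA dye read-out; IC50 by four-parameter logistic fit, averaged over ≥2 experiments.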

[5] = Mean residence time in cynomolgus monkey at 0.5 mg/kg, iv; type: ADME, organism-based, Macaca fascicularis; design: dose 0.5 mg/kg, route intravenous; conditions: in vivo; how it was run: as §2
[6] = Mean residence time in dog at 0.5 mg/kg, iv; type: ADME, organism-based, Canis lupus familiaris; design: dose 0.5 mg/kg, route intravenous; conditions: in vivo
How it was run: (§3)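 Intravenous dosing of male/unspecified animals per species; vehicles: mouse 2 mg/kg in Peg 400, dog 0.5 mg/kg in DMSO, cynomolgus monkey 0.5 mg/kg in propylene glycol. Parameters from plasma concentration–time data by noncompartmental analysis.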

[7] = target: Macrophage colony-stimulating factor 1 receptor (Homo sapiens) (UniProt P07333); test: Inhibition of c-fms
Macrophage colony-stimulating factor 1 receptor (Homo sapiens), sequence (P07333 whole entry): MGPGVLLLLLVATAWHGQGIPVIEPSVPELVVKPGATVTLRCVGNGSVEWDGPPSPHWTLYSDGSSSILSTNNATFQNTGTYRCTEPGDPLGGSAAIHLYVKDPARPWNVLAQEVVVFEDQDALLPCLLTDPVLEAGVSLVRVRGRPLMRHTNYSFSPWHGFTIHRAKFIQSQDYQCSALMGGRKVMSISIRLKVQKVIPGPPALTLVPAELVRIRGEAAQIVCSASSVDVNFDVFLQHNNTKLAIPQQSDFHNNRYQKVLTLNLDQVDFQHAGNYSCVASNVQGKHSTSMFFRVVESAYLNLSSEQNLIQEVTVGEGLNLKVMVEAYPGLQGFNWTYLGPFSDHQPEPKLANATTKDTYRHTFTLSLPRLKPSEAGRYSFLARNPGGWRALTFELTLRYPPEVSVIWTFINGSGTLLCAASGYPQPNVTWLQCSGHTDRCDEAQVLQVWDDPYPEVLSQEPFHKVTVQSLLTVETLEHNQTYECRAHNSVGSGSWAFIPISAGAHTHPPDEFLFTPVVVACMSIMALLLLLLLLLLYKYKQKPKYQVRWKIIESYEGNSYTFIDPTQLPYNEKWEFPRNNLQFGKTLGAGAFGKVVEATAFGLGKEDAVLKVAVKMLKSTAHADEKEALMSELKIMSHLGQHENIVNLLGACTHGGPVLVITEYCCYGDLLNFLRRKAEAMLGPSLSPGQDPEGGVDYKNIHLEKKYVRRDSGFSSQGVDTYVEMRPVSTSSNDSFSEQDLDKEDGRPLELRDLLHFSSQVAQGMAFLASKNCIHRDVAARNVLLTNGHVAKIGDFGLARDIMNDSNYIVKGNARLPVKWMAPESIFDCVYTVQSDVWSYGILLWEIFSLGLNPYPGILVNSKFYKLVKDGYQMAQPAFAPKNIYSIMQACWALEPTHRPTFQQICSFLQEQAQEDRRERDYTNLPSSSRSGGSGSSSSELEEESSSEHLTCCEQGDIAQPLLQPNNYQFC

[8] = Half life in dog at 0.5 mg/kg, po; type: ADME, organism-based, Canis lupus familiaris; design: dose 0.5 mg/kg, route oral; conditions: in vivo; how it was run: as §2
[9] = Cmax in cynomolgus monkey at 2 mg/kg, po; type: ADME, organism-based, Macaca fascicularis; design: dose 2 mg/kg, route oral; conditions: in vivo; how it was run: as §2
[10] = target: Tyrosine-protein kinase Lyn (Homo sapiens, UniProt P07948); test: Inhibition of Lyn
Tyrosine-protein kinase Lyn, sequence (P07948 whole entry): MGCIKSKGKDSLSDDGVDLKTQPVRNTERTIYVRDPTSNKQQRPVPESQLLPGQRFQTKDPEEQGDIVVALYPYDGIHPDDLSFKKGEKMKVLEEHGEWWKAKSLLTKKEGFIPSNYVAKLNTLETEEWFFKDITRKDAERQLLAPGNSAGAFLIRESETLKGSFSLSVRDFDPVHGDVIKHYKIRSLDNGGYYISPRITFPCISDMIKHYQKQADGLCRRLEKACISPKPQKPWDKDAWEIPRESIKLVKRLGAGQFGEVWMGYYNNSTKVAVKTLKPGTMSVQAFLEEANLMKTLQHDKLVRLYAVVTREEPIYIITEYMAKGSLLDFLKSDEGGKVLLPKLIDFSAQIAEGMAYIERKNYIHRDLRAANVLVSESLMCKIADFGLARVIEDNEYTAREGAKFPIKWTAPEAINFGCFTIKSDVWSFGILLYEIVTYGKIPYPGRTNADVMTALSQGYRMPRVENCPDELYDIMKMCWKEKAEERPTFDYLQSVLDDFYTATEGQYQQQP

[11] = target: T1, Aurora kinase A (Homo sapiens, UniProt O14965); test: Inhibition of Aurora A
T1 sequence (O14965 whole entry): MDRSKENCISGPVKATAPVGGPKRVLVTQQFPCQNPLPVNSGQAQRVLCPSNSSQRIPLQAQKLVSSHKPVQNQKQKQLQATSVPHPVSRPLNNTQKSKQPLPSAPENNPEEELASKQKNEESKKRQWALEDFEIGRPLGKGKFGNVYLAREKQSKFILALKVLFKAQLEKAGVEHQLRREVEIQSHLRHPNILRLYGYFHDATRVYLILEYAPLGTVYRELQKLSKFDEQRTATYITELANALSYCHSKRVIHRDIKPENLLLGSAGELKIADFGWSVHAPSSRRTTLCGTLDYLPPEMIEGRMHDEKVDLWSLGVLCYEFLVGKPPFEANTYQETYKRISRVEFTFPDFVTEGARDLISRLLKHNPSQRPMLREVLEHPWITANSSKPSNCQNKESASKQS

[12] = target: Vascular endothelial growth factor receptor 2 (Homo sapiens, UniProt P35968)
[13] = target: Receptor-type tyrosine-protein kinase FLT3 (Homo sapiens) (UniProt P36888); test: Inhibition of Flt3
Receptor-type tyrosine-protein kinase FLT3 (Homo sapiens), sequence (P36888 whole entry): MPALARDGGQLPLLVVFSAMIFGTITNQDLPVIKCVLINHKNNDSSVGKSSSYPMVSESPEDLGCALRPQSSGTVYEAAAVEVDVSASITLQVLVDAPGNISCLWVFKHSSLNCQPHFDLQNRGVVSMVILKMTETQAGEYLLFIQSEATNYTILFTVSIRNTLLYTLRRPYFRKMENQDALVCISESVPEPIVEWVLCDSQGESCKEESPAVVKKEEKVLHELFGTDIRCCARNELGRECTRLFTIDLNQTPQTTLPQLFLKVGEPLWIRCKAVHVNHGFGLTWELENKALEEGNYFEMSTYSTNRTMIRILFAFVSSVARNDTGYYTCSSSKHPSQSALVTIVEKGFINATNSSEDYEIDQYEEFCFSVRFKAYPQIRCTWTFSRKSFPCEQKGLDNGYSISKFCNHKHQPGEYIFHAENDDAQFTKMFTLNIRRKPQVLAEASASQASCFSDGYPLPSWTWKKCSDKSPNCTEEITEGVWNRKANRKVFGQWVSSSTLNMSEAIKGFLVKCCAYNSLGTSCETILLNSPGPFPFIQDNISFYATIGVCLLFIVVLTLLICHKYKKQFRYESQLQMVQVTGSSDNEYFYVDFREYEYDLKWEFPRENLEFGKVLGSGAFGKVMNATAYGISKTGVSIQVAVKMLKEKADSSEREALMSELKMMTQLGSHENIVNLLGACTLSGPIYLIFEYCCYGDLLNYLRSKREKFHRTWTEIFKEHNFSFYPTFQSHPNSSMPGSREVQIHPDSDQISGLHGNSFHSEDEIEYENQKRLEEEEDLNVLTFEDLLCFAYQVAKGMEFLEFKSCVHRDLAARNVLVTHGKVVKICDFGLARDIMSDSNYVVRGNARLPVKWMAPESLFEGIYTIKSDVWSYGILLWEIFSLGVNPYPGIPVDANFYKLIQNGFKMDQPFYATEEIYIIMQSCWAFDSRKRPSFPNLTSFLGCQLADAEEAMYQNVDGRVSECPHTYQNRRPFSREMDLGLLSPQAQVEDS

[14] = Volume of distribution at steady state in mouse at 2 mg/kg, iv; type: ADME, organism-based; design: dose 2 mg/kg, route intravenous; conditions: in vivo, read-out: Vdss; how it was run: as §3
[15] = Oral bioavailability in cynomolgus monkey at 2 mg/kg; type: ADME, organism-based, Macaca fascicularis; conditions: in vivo
How it was run: (§4)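 Oral suspension dosing; vehicles: mouse 10 mg/kg in OraPlus, dog 0.5 mg/kg in 1% Tween-80/2% HPMC/97% water, cynomolgus monkey 2 mg/kg.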

[16] = Intrinsic clearance in human liver microsomes at 1 uM; type: ADME, Microsome; conditions: read-out: Stability
How it was run: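 Human or rat liver microsomes (0.25 mg protein/mL) with 1 mM NADPH, 2 mM MgCl2 in 50 mM potassium phosphate pH 7.4 at 37 °C; compound 1 µM final. Sampled 0–40 min into acetonitrile, LC-MS/MS; ln % remaining vs time slope gives T1/2; CLint = (0.693/T1/2)/0.25 mg/mL.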

[17] = system: HT-29; test: Antitumor activity in human HT29 cell xenografted CD1 nu/nu mouse assessed as inhibition of tumor growth at 10 mg/kg, po qd for 14 days; type: functional; conditions: HT-29, 336 h, read-out: TGI
How it was run: (§5)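 Female CD-1 nu/nu mice, 4–8 weeks, implanted sc in hind flank with 1 × 10^7 HT29 (DMEM high glucose, 5% FBS) or Calu-6 (RPMI 1640, 10% FBS) cells; treatment began at 13–14 days (~300 mm3). Methanesulfonate salt given po qd in OraPlus for 14 days; caliper volumes twice weekly; n = 10/group; RMANOVA with Scheffé test.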

[18] = system: Liver microsomes; test: Metabolic stability assessed as covalent binding in presence of NADPH and GSH in human liver microsomes at 10 uM after 1 hr; type: ADME, Microsome; how it was run: as §1
[19] = system: Liver microsomes; test: Metabolic stability assessed as covalent binding in presence of NADPH in rat liver microsomes at 10 uM after 1 hr; type: ADME, Microsome; how it was run: as §1
[20] = system: HT-29; test: Antitumor activity in human HT29 cell xenografted CD1 nu/nu mouse assessed as inhibition of tumor growth at 30 mg/kg, po qd for 14 days; type: functional; conditions: HT-29, 336 h, read-out: TGI; how it was run: as §5
[21] = Tmax in cynomolgus monkey at 2 mg/kg, po; type: ADME, organism-based, Macaca fascicularis; design: dose 2 mg/kg, route oral; conditions: in vivo; how it was run: as §4
[22] = target: Angiopoietin-1 receptor (Homo sapiens, UniProt Q02763); test: Inhibition of Tie2
[23] = Oral bioavailability in mouse at 10 mg/kg; type: ADME, organism-based; conditions: in vivo; how it was run: as §4
[24] = Tmax in mouse at 10 mg/kg, po; type: ADME, organism-based; design: dose 10 mg/kg, route oral; conditions: in vivo; how it was run: as §4
[25] = target: Vascular endothelial growth factor receptor 1 (Homo sapiens, UniProt P17948); test: Inhibition of human VEGFR1
Vascular endothelial growth factor receptor 1, sequence (P17948 whole entry): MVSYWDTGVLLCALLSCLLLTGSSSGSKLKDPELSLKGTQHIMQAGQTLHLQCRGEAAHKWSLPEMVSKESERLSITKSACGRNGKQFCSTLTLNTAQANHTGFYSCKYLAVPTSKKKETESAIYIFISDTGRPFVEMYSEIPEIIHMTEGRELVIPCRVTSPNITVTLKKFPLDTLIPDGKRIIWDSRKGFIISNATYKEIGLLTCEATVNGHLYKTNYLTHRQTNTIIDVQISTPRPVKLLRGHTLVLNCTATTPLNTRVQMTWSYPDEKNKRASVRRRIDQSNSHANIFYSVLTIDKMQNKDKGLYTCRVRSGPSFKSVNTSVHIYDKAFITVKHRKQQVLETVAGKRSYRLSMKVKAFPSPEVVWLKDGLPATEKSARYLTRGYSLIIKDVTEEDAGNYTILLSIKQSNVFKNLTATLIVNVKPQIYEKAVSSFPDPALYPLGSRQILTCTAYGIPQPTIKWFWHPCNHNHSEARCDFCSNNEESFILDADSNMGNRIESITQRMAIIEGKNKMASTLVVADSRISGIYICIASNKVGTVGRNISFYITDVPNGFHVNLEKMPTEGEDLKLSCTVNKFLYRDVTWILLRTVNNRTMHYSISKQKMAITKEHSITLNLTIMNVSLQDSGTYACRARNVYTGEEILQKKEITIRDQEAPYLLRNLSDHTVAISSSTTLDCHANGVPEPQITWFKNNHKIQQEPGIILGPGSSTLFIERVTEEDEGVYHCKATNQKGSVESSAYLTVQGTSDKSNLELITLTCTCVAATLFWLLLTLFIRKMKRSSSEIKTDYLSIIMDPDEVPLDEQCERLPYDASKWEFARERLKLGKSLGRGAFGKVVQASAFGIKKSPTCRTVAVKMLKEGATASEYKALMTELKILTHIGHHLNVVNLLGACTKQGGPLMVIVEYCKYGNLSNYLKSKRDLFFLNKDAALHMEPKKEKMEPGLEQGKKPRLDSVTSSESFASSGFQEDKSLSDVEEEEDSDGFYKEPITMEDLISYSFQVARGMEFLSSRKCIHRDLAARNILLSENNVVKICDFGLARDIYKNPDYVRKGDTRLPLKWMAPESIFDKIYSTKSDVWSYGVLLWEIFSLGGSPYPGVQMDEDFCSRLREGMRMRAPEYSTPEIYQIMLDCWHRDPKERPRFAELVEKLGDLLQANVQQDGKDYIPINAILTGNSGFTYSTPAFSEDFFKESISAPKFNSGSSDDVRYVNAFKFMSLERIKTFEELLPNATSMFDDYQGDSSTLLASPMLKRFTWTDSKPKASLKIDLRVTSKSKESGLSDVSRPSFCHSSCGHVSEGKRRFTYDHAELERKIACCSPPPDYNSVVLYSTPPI

[26] = Tmax in dog at 0.5 mg/kg, po; type: ADME, organism-based, Canis lupus familiaris; design: dose 0.5 mg/kg, route oral; conditions: in vivo; how it was run: as §4
[27] = AUC in VEGF-soaked disk implanted in Sprague-Dawley rat; type: ADME, organism-based; conditions: plasma
[28] = Protein binding in dog plasma; type: ADME, organism-based, Canis lupus familiaris; conditions: read-out: PPB (converted)
How it was run: (§6)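 Compound spiked into plasma at 5 µg/mL (12.9 µM) from a DMSO stock, incubated 37 °C 15 min, then ultracentrifuged 3 h at 37 °C. Supernatant below lipid layer measured by LC-MS (n = 6) against QC in plasma filtrate; % bound = 1 − (centrifuged concentration / mean QC) × 100.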

[29] = system: HUVEC; test: Inhibition of VEGF-induced proliferation of HUVEC; type: functional, cell-based; conditions: Homo sapiens
[30] = target: Platelet-derived growth factor receptor alpha (Homo sapiens) (UniProt P16234); test: Inhibition of PDGFRalpha
Platelet-derived growth factor receptor alpha (Homo sapiens), sequence (P16234 whole entry): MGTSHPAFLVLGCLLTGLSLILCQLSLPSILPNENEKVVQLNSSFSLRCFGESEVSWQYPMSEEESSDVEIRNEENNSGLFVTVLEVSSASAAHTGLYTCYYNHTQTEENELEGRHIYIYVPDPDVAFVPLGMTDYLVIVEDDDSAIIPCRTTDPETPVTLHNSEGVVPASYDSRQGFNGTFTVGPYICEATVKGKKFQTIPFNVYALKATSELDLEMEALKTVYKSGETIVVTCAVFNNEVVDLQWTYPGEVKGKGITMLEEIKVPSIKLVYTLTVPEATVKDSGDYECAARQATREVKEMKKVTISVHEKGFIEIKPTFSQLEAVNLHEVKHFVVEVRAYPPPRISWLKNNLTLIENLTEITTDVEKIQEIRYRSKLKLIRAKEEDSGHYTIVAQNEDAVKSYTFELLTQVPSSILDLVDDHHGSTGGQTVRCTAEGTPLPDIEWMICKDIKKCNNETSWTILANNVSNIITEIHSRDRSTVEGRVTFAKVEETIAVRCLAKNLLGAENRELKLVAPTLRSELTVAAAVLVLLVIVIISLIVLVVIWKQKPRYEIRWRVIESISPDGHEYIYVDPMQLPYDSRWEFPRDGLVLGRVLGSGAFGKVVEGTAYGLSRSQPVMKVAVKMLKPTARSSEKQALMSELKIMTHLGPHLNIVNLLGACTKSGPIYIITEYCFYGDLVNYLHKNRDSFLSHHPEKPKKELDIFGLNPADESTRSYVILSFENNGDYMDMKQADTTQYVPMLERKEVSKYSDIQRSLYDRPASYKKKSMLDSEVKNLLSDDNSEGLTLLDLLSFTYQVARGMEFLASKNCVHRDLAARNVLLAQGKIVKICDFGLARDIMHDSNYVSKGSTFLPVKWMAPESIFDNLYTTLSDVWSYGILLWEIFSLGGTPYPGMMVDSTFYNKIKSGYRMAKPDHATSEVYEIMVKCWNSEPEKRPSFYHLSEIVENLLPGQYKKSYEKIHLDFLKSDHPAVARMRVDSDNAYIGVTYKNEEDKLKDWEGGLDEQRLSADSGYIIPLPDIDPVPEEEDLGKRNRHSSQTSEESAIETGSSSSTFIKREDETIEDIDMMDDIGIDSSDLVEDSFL

[31] = Protein binding in mouse plasma; type: ADME, cell-free; conditions: read-out: PPB (converted); how it was run: as §6
[32] = Cmax in Sprague-Dawley rat at 2 mg/kg, po; type: ADME, organism-based; design: dose 2 mg/kg, route oral; conditions: in vivo
How it was run: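 Male Sprague–Dawley rats dosed iv via femoral vein as DMSO solution (1 or 0.5 mg/kg) or po by gavage as OraPlus suspension (pH 2.0–2.2 with methanesulfonic acid; 10 or 2 mg/kg). Serial jugular blood over 12–24 h; plasma acetonitrile precipitation, LC-MS/MS (MRM) with internal standard; noncompartmental parameters.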

Compound `COc1cc2nccc(Oc3ccc4c(C(N)=O)cccc4c3)c2cc1OC` has a Stability [1] of 14 pmol/mg/h, an AUC(0-t) at 24 h [2] of 3650 ng·h/mL and a clearance [3] of 13 mL/min/kg. For the same compound, the IC50 [4] was 230 nM, the MRT [5] was 8.6 h and the MRT [6] was 18 h. The Activity [7] was “Active”, the half-life [8] was 16 h and the Cmax [9] was 1050 ng/mL. The IC50 [10] was 88 nM, the IC50 [11] was 5000 nM and the IC50 [12] was 0.9 nM. The Activity [13] was “inactive”, the Vd [14] was 5.74 L/kg and the bioavailability [15] was 51%. The microsomal CLint at 1 µM [16] was 7 µL/min/mg, the inhibition in vivo at 10 mg/kg [17] was 85% and the Stability [18] was 3.2 pmol/mg/h. It also gave a Stability [19] of 39 pmol/mg/h, an inhibition in vivo at 30 mg/kg [20] of 94% and a Tmax [21] of 0.83 h. The IC50 [22] was 25000 nM, the bioavailability [23] was 39% and the Tmax [24] was 0.25 h. The Activity [25] was “Active”, the Tmax [26] was 0.75 h and the AUC [27] was 0.48 µM·h. For the same compound, the fraction unbound [28] was 0.038, the IC50 [29] was 2.1 nM and the Activity [30] was “Active”. For the same compound, the fraction unbound [31] was 0.027 and the Cmax [32] was 1690 ng/mL.
